Results gathered from unrelated publications.
ERBB2: Receptor tyrosine-protein kinase erbB-2 (ERBB2, Homo sapiens, UniProt P04626)
CYP2C19: Cytochrome P450 2C19 (CYP2C19, Homo sapiens, UniProt P33261)
60 kDa heat shock protein, mitochondrial: 60 kDa heat shock protein, mitochondrial (Homo sapiens, UniProt P10809)
SLC22A11: Solute carrier family 22 member 11 (SLC22A11, Homo sapiens, UniProt Q9NSA0)

COc1ccc2[nH]c(C(=O)Nc3nc(CC(=O)O)cs3)cc2c1
IC50 (ERBB2; enzyme activity, inhibitor): 1.77 µM

CNC(=O)c1ccc(Nc2ncc(C(F)(F)F)c(NCc3nccnc3N(C)S(C)(=O)=O)n2)cc1
IC50 (cGMP-dependent 3',5'-cyclic phosphodiesterase (PDE2A, Homo sapiens, UniProt O00408); enzyme activity, inhibitor): 3.8 µM

Cn1nc2c(=O)n(C3CC3)ncc2c1[C@](O)(c1cnc(C(F)(F)F)c(Cl)c1)C(F)(F)F
IC50 (CYP2C19; enzyme activity, inhibitor; human, liver microsomes; pH 7.4): > 20 µM

O=C1c2cccc3c2[C@H](CCC3)CN1[C@@H]1CN2CCC1CC2
Ki (5-hydroxytryptamine receptor 3A (HTR3A, Homo sapiens, UniProt P46098); ligand displacement, radioligand): 0.000246 µM

Cn1cncc1[C@@](N)(c1ccc(Cl)cc1)c1ccc2c(c1)c(-c1cccc(Cl)c1)cc(=O)n2C
Ki (CYP2C19; enzyme activity, inhibitor; human, liver microsomes): 0.75 µM

Cn1nc2c(=O)n(C3CC3)cnc2c1[C@](O)(c1cnc(C(F)(F)F)c(Cl)c1)C(F)(F)F
IC50 (CYP2C19; enzyme activity, inhibitor; human, liver microsomes; pH 7.4): > 20 µM

CC(C)(C)OC(=O)N1CCN(Cc2ccn(Cc3ccc(Cl)cc3)c(=O)c2O)CC1
IC50 (Lysine-specific demethylase 3B (KDM3B, Homo sapiens, UniProt Q7LBC6); enzyme activity, inhibitor, AlphaScreen): 4.79 µM

O=C1CCc2ccccc2O1
Ki (Carbonic anhydrase 2 (CA2, Homo sapiens, UniProt P00918); enzyme activity, inhibitor, stopped-flow): 48.5 µM

Cc1nn(C)c2ncc(C(=O)NCC3CC(Br)=NO3)c(Cl)c12 (stereo not drawn)
IC50 (60 kDa heat shock protein, mitochondrial; ATPase activity, inhibitor): > 250 µM

O=C(O)Cc1csc(NC(=O)c2cc3ccccc3[nH]2)n1
IC50 (ERBB2; enzyme activity, inhibitor): 0.618 µM

COC(=O)Nc1nc2ccc(C(=O)c3ccccc3)cc2[nH]1
IC50 (Tyrosine-protein kinase ABL1 (ABL1, Homo sapiens, UniProt P00519); enzyme activity, inhibitor, mobility shift): 1.78 µM

Nc1ncnc2c1ncn2[C@@H]1O[C@H](CO)[C@@H](O)[C@H]1O
IC50 (SLC22A11; transporter uptake, inhibitor, radiometric; oocytes): > 2000 µM

O=C1CC[C@H](N2Cc3cc(N4CCN(CC5CCN(c6ccc([C@@H]7c8ccc(O)cc8CC[C@@H]7c7ccccc7)cc6)CC5)CC4)ccc3C2=O)C(=O)N1
IC50 (Androgen receptor (AR, Homo sapiens, UniProt P10275); ligand displacement, radioligand): 0.1 µM

Cn1c(=O)c2c(ncn2C)n(C)c1=O
IC50 (SLC22A11; transporter uptake, inhibitor, radiometric; oocytes): 575 µM

Cn1ncc2c(Cl)c(C(=O)NCc3ccccc3)cnc21
IC50 (60 kDa heat shock protein, mitochondrial; ATPase activity, inhibitor): > 250 µM
